Activity calls are given as the source filed them. The calls are words filed in the database; no cut-off is given here.
Experiments:
[1] = system: Mus musculus; test: Anticonvulsant activity in NMRI mouse assessed as protection against maximal electroshock-induced seizures at 20 to 100 mg/kg, ip after 0.5 hrs; type: functional, organism-based
In short: (§1)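 Mice received 20, 40 and 100 mg/kg test doses. Seizures were induced by electrical shock (MES) or PTZ injection (scPTZ) at 0.5 and 4 h after dosing. The value recorded is the minimal dose protecting more than 50% of mice against seizure.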

[2] = system: Mus musculus; test: Anticonvulsant activity in ip dosed NMRI mouse assessed as dose required to cause protection against subcutaneous pentylene tetrazole-induced seizure after 0.5 hrs; type: functional; conditions: read-out: MED; in short: as §1
[3] = system: Mus musculus; test: Neurotoxicity in NMRI mouse assessed as minimal motor impairment at 20 to 100 mg/kg, ip after 0.5 hrs by rotarod test; type: toxicity, organism-based; design: dose 20-100 mg/kg, route intraperitoneal; conditions: in vivo
In short: (§2)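 Rotarod motor-impairment test in mice given 20, 40 and 100 mg/kg doses, read 0.5 and 4 h after administration. The value recorded is the minimal dose producing toxicity in more than 50% of mice.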

[4] = system: Mus musculus; test: Anticonvulsant activity in ip dosed NMRI mouse assessed as dose required to cause protection against subcutaneous pentylene tetrazole-induced seizure after 4 hrs; type: functional; conditions: read-out: MED; in short: as §1
[5] = system: Mus musculus; test: Neurotoxicity in NMRI mouse assessed as minimal motor impairment at 20 to 100 mg/kg, ip after 4 hrs by rotarod test; type: toxicity, organism-based; design: dose 20-100 mg/kg, route intraperitoneal; conditions: in vivo; in short: as §2
[6] = system: Mus musculus; test: Anticonvulsant activity in ip dosed NMRI mouse assessed as dose required to cause protection against maximal electroshock-induced seizures after 4 hrs; type: functional; conditions: read-out: MED; in short: as §1
[7] = system: Mus musculus; test: Anticonvulsant activity in NMRI mouse assessed as protection against maximal electroshock-induced seizures at 20 to 100 mg/kg, ip after 4 hrs; type: functional, organism-based; in short: as §1
[8] = system: Mus musculus; test: Anticonvulsant activity in NMRI mouse assessed as protection against subcutaneous pentylene tetrazole-induced seizure at 20 to 100 mg/kg, ip after 0.5 hrs; type: functional, organism-based; in short: as §1
[9] = system: Mus musculus; test: Anticonvulsant activity in NMRI mouse assessed as protection against subcutaneous pentylene tetrazole-induced seizure at 20 to 100 mg/kg, ip after 4 hrs; type: functional, organism-based; in short: as §1

| Structure (SMILES) | Activity [1] | minimal effective dose [2] [mg/kg] | Activity [3] | minimal effective dose [4] [mg/kg] | Activity [5] | minimal effective dose [6] [mg/kg] | Activity [7] | Activity [8] | Activity [9] |
| --- | --- | --- | --- | --- | --- | --- | --- | --- | --- |
| COc1ccc(Cn2cc(CO/N=C/c3c(-c4ccc(C)cc4)nc4c(C)cccn34)nn2)cc1 | inactive | 40 | Non-toxic | 100 | Non-toxic | 100 |  |  |  |
| Cc1ccc(Cn2cc(CO/N=C/c3c(-c4ccc(C)cc4)nc4ccc(Br)cn34)nn2)cc1 | inactive | 40 | Non-toxic | 100 | Non-toxic |  | inactive |  |  |
| Cc1cccn2c(/C=N/OCc3cn(Cc4ccc(C#N)cc4)nn3)c(-c3ccccc3)nc12 | inactive |  | Non-toxic | 40 | Non-toxic |  | inactive | inactive |  |
| Cc1ccc(Cn2cc(CO/N=C/c3c(-c4ccc(F)cc4)nc4ccc(Br)cn34)nn2)cc1 | inactive |  | Non-toxic | 100 | Non-toxic |  | inactive | inactive |  |
| O=[N+]([O-])c1ccc(Cn2cc(CO/N=C/c3c(-c4ccccc4)nc4ccc(Br)cn34)nn2)cc1 | inactive | 20 | Non-toxic | 40 | Non-toxic | 40 |  |  |  |
| O/N=C/c1c(-c2ccc(F)cc2)nc2ccc(Br)cn12 | inactive | 40 | Non-toxic | 40 | Non-toxic |  | inactive |  |  |
| N#Cc1ccc(Cn2cc(CO/N=C/c3c(-c4ccccc4)nc4ccc(Br)cn34)nn2)cc1 | inactive | 20 | Non-toxic | 20 | Non-toxic | 100 |  |  |  |
| Cc1ccc(-c2nc3ccc(Br)cn3c2/C=N/OCc2cn(Cc3ccc(C#N)cc3)nn2)cc1 | inactive | 40 | Non-toxic | 40 | Non-toxic |  | inactive |  |  |
| C#CCO/N=C/c1c(-c2ccccc2)nc2ccc(Br)cn12 | inactive |  | Non-toxic |  | Non-toxic |  | inactive | inactive | inactive |
| Cc1ccc(Cn2cc(CO/N=C/c3c(-c4ccc(C)cc4)nc4c(C)cccn34)nn2)cc1 | inactive |  | Non-toxic |  | Non-toxic |  | inactive | inactive | inactive |
| Cc1ccc(Cn2cc(CO/N=C/c3c(-c4ccccc4)nc4c(C)cccn34)nn2)cc1 | inactive |  | Non-toxic |  | Non-toxic |  | inactive | inactive | inactive |
| COc1ccc(Cn2cc(CO/N=C/c3c(-c4ccccc4)nc4ccc(Br)cn34)nn2)cc1 | inactive |  | Non-toxic | 40 | Non-toxic |  | inactive | inactive |  |
| Cc1cccn2c(/C=N/O)c(-c3ccccc3)nc12 | inactive |  | Non-toxic |  | Non-toxic |  | inactive | inactive | inactive |
| O/N=C/c1c(-c2ccccc2)nc2ccc(Br)cn12 | inactive |  | Non-toxic |  | Non-toxic |  | inactive | inactive | inactive |
| Cc1ccc(-c2nc3c(C)cccn3c2/C=N/O)cc1 | inactive | 20 | Non-toxic | 40 | Non-toxic | 40 |  |  |  |
| Cc1cccn2c(/C=N/O)c(-c3ccc(F)cc3)nc12 | inactive |  | Non-toxic | 40 | Non-toxic |  | inactive | inactive |  |
| Cc1ccc(Cn2cc(CO/N=C/c3c(-c4ccccc4)nc4ccc(Br)cn34)nn2)cc1 | inactive |  | Non-toxic |  | Non-toxic |  | inactive | inactive | inactive |
| COc1ccc(Cn2cc(CO/N=C/c3c(-c4ccc(C)cc4)nc4ccc(Br)cn34)nn2)cc1 | inactive |  | Non-toxic | 40 | Non-toxic |  | inactive | inactive |  |
| Cc1cccn2c(/C=N/OCc3cn(Cc4ccc([N+](=O)[O-])cc4)nn3)c(-c3ccccc3)nc12 | inactive |  | Non-toxic |  | Non-toxic |  | inactive | inactive | inactive |
| C#CCO/N=C/c1c(-c2ccccc2)nc2c(C)cccn12 | inactive |  | Non-toxic | 100 | Non-toxic |  | inactive | inactive |  |
| C#CCO/N=C/c1c(-c2ccc(F)cc2)nc2c(C)cccn12 | inactive |  | Non-toxic | 100 | Non-toxic |  | inactive | inactive |  |
| Cc1ccc(Cn2cc(CO/N=C/c3c(-c4ccc(F)cc4)nc4c(C)cccn34)nn2)cc1 | inactive |  | Non-toxic | 40 | Non-toxic |  | inactive | inactive |  |
| C#CCO/N=C/c1c(-c2ccc(C)cc2)nc2ccc(Br)cn12 | inactive | 20 | Non-toxic | 40 | Non-toxic | 20 |  |  |  |
| Cc1ccc(-c2nc3ccc(Br)cn3c2/C=N/O)cc1 | inactive | 20 | Non-toxic | 20 | Non-toxic | 100 |  |  |  |
| COc1ccc(Cn2cc(CO/N=C/c3c(-c4ccc(F)cc4)nc4c(C)cccn34)nn2)cc1 | inactive | 40 | Non-toxic | 40 | Non-toxic |  | inactive |  |  |
| COc1ccc(Cn2cc(CO/N=C/c3c(-c4ccccc4)nc4c(C)cccn34)nn2)cc1 | inactive | 40 | Non-toxic | 100 | Non-toxic | 40 |  |  |  |
| CN1C(=O)CN=C(c2ccccc2)c2cc(Cl)ccc21 [DIAZEPAM] |  | 20 | Non-toxic | 20 | Non-toxic |  |  |  |  |

— ChEMBL document CHEMBL2385051, “Facile synthesis of new imidazo[1,2-a]pyridines carrying 1,2,3-triazoles via click chemistry and their antiepileptic studies” (Bioorg Med Chem Lett, 2013)
